In ChEMBL document CHEMBL4004841, “6-Cyclohexylmethyl-3-hydroxypyrimidine-2,4-dione as an inhibitor scaffold of HIV reverase transcriptase: Impacts of the 3-OH on inhibiting RNase H and polymerase” (Eur J Med Chem, 2017):
Active and inactive are the calls of the source. The rule behind the calls is not given here.

How the values were obtained:
[1] = system: Human immunodeficiency virus 1; experiment: Antiviral activity against HIV1 infected in human P4R5 cells assessed as reduction in viral infection preincubated with cells for 24 hrs followed by viral infection measured after 48 hrs by fluorescence based beta-galactosidase reporter gene assay; type: functional, cell-based; settings: Human immunodeficiency virus 1, P4/R5
In short: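 P4R5 indicator cells at 4 × 10^3 per well in DMEM/10% FBS with puromycin (1 μg/ml). Cells pretreated with 1% DMSO or varying drug concentrations for 24h, infected with HIV at MOI 1.25, then incubated 48h. Read-out: lysis, MUG substrate, 4-MU fluorescence (ex 365 nm, em 446 nm). Dose-response; mean ± SD from at least two independent experiments.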

[2] = Inhibition of RNase H activity of full length HIV reverse transcriptase using RNA-DNA duplex HTS-1 substrate; design: species or system Human immunodeficiency virus
[3] = Cytotoxicity against human P4R5 cells; type: cell-based
[4] = Inhibition of HIV reverse transcriptase polymerase activity assessed as reduction in dNTP incorporation using 100 nucleotide DNA/18 nucleotide DNA as template/primer measured after 30 mins; design: species or system Human immunodeficiency virus
In short: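 20 nM full-length RT with 40 nM template/primer (18-nt DNA primer on 100-nt DNA template) and 10 μM dNTPs in 50 mM Tris pH 7.8, 50 mM NaCl, 1% DMSO, rising compound concentrations; started with 6 mM MgCl2, 30 min at 37 °C, stopped with 100 mM EDTA. Mean ± standard deviation, ≥2 independent experiments.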

[5] = Inhibition of strand transfer activity of HIV integrase expressed in Escherichia coli using 5'-[32P]-labeled oligonucleotide substrate after 60 mins by PAGE analysis; design: species or system Human immunodeficiency virus
In short: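 Recombinant IN (400 nM), purified with 10% glycerol in buffers, with 20 nM 5'-[32P] oligonucleotide substrate and inhibitor dilutions in 50 mM MOPS pH 7.2, 7.5 mM MgCl2, 14.3 mM 2-mercaptoethanol, 37 °C for 60 min; 10% DMSO controls. Products resolved on 20% polyacrylamide–7 M urea gels, quantified by phosphorimaging densitometry; IC50 by logistic nonlinear regression.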

[6] = system: Human immunodeficiency virus 1; experiment: Antiviral activity against HIV1 infected in human CEM-SS cells assessed as reduction in virus-induced cytopathic effect after 6 days by MTS assay; type: functional, cell-based; settings: Human immunodeficiency virus 1, CEM-SS, 144 h
In short: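 CEM-SS cells mixed with pre-titered HIV-1 IIIB and compound, incubated 6 days; virus titer set so virus-control wells lose 70–95% viability. Cell, virus, compound-toxicity and compound-only colorimetric controls on each plate; AZT positive control. Viability by MTS; EC50 derived; mean ± standard deviation from at least two independent experiments.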

[7] = system: Human immunodeficiency virus type 1 reverse transcriptase (Human immunodeficiency virus 1), Q72547 [K103N]; experiment: Inhibition of polymerase activity of HIV reverse transcriptase K103N mutant assessed as reduction in dNTP incorporation up to 10 uM using 100 nucleotide DNA/18 nucleotide DNA as template/primer measured after 30 mins
In short: (§1)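 Mutant RT (20 nM) with 40 nM 18-nt DNA primer annealed to 100-nt DNA template and 10 μM dNTPs, in 50 mM Tris pH 7.8, 50 mM NaCl, 1% DMSO, with increasing compound up to 10 μM. Started with 6 mM MgCl2, run 30 min at 37 °C, stopped with 100 mM EDTA; DNA extension measured.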

[8] = system: Human immunodeficiency virus type 1 reverse transcriptase (Human immunodeficiency virus 1), Q72547 [Y181C]; experiment: Inhibition of polymerase activity of HIV reverse transcriptase Y181C mutant assessed as reduction in dNTP incorporation up to 10 uM using 100 nucleotide DNA/18 nucleotide DNA as template/primer measured after 30 mins; in short: as §1

Row | SMILES | EC50 [1] | IC50 [2] | CC50 [3] | IC50 [4] | IC50 [5] | EC50 [6] | inhibition [7] | inhibition [8]
1 | CCc1c(CC2CCCCC2)n(COCc2ccc(C(F)(F)F)cc2)c(=O)n(O)c1=O | 2.4 µM | 10 µM | > 100 µM | 7 µM | > 100 µM | – | – | –
2 | Cc1c(CC2CCCCC2)n(COCc2ccccc2)c(=O)n(O)c1=O | > 15 µM | 3.1 µM | > 100 µM | > 10 µM | > 100 µM | – | – | –
3 | Cc1c(CC2CCCCC2)n(COCc2ccc(C(F)(F)F)cc2)c(=O)n(O)c1=O | > 15 µM | 7.6 µM | > 100 µM | 10 µM | > 100 µM | – | – | –
4 | CC(C)c1c(CC2CCCCC2)n(COCc2ccccc2)c(=O)[nH]c1=O | 0.0052 µM | > 10 µM | 23 µM | 0.085 µM | – | – | – | –
5 | Cc1c(CC2CCCCC2)n(COCc2ccc(F)c(F)c2)c(=O)[nH]c1=O | 0.21 µM | > 10 µM | 65 µM | 10 µM | – | – | – | –
6 | CCc1c(CC2CCCCC2)n(COCc2ccc(F)c(F)c2)c(=O)n(O)c1=O | 4.1 µM | 1.7 µM | > 100 µM | > 10 µM | > 100 µM | – | – | –
7 | CCc1c(CC2CCCCC2)n(COCc2cccc(Cl)c2F)c(=O)n(O)c1=O | 0.42 µM | 1.1 µM | > 100 µM | 6.5 µM | > 100 µM | 1.8 µM | – | –
8 | Cc1c(CC2CCCCC2)n(COCCc2ccc(F)cc2)c(=O)[nH]c1=O | 5.3 µM | > 10 µM | 56 µM | > 10 µM | – | – | – | –
9 | Cc1c(CC2CCCCC2)n(COCc2ccc(C(F)(F)F)cc2)c(=O)[nH]c1=O | 0.8 µM | > 10 µM | > 100 µM | 10 µM | – | – | – | –
10 | CCc1c(CC2CCCCC2)n(COCc2cccc(Cl)c2F)c(=O)[nH]c1=O | 0.048 µM | > 10 µM | 32 µM | 1.5 µM | – | – | – | –
11 | CCc1c(CC2CCCCC2)n(COCc2ccc(F)cc2)c(=O)n(O)c1=O | 0.039 µM | 5.8 µM | > 100 µM | 1.5 µM | > 100 µM | 0.32 µM | – | –
12 | CCc1c(CC2CCCCC2)n(COCc2ccc(C)cc2)c(=O)n(O)c1=O | 0.43 µM | 2.1 µM | > 100 µM | 6.5 µM | > 100 µM | – | – | –
13 | Cc1c(CC2CCCCC2)n(COCc2cccc(Cl)c2F)c(=O)n(O)c1=O | > 15 µM | 2.2 µM | > 100 µM | > 10 µM | > 100 µM | – | – | –
14 | CCc1c(CC2CCCCC2)n(COCc2ccc(F)cc2)c(=O)[nH]c1=O | 0.0075 µM | > 10 µM | 42 µM | 0.48 µM | – | – | – | –
15 | CCc1c(CC2CCCCC2)n(COCc2ccccc2)c(=O)[nH]c1=O | 0.0062 µM | > 10 µM | > 50 µM | 0.22 µM | – | – | – | –
16 | CCc1c(CC2CCCCC2)n(COCc2ccc(C)cc2)c(=O)[nH]c1=O | 0.011 µM | > 10 µM | 30 µM | 0.36 µM | – | – | – | –
17 | CC(C)c1c(Cc2ccccc2)n(COCc2ccccc2)c(=O)[nH]c1=O | 0.011 µM | > 10 µM | 58 µM | 0.42 µM | – | – | – | –
18 | Cc1c(CC2CCCCC2)n(COCc2ccccc2)c(=O)[nH]c1=O | 0.065 µM | > 10 µM | > 100 µM | 6.8 µM | – | – | – | –
19 | CC(C)c1c(CC2CCCCC2)n(COCc2ccc(F)cc2)c(=O)n(O)c1=O | 2.4 µM | 2.7 µM | > 100 µM | 9.9 µM | > 100 µM | – | – | –
20 | CCc1c(CC2CCCCC2)n(COCc2ccc(F)c(F)c2)c(=O)[nH]c1=O | 0.014 µM | > 10 µM | 29 µM | 0.82 µM | – | – | – | –
21 | Cc1c(CC2CCCCC2)n(COCCc2ccc(F)cc2)c(=O)n(O)c1=O | 10 µM | 3.9 µM | > 100 µM | > 10 µM | > 100 µM | – | – | –
22 | CC(C)c1c(CC2CCCCC2)n(COCc2ccc(F)cc2)c(=O)[nH]c1=O | 0.0072 µM | > 10 µM | 31 µM | 0.3 µM | – | – | – | –
23 | CC(C)c1c(CC2CCCCC2)n(COCc2ccccc2)c(=O)n(O)c1=O | 0.026 µM | 5.2 µM | > 100 µM | 0.45 µM | > 100 µM | – | inactive | inactive
24 | Cc1c(CC2CCCCC2)n(COCc2ccc(F)c(F)c2)c(=O)n(O)c1=O | > 15 µM | 4.6 µM | > 100 µM | 10 µM | > 100 µM | – | – | –
25 | CCc1c(CC2CCCCC2)n(COCc2ccccc2)c(=O)n(O)c1=O | 0.059 µM | 5.5 µM | > 100 µM | 2.3 µM | > 100 µM | 0.56 µM | – | –
26 | Cc1c(CC2CCCCC2)n(COCc2cccc(Cl)c2F)c(=O)[nH]c1=O | 0.83 µM | > 10 µM | 38 µM | 10 µM | – | – | – | –
27 | CCc1c(CC2CCCCC2)n(COCc2ccc(C(F)(F)F)cc2)c(=O)[nH]c1=O | 0.039 µM | > 10 µM | 28 µM | 0.81 µM | – | – | – | –
